Source: ChEMBL document CHEMBL4673252, “Discovery and Early Clinical Development of Isobutyl 1-[8-Methoxy-5-(1-oxo-3H-isobenzofuran-5-yl)-[1,2,4]triazolo[1,5-a]pyridin-2-yl]cyclopropanecarboxylate (LEO 39652), a Novel "Dual-Soft" PDE4 Inhibitor for Topical Treatment of Atopic Dermatitis” (J Med Chem, 2020)

Target: Phosphodiesterase 4 (Homo sapiens, UniProt P27815+Q08499+Q07343+Q08493)
Assay: Inhibition of PDE4 (unknown origin)
Type: protein assay
Details: not given

IC50 [nM]	SMILES
1.7	COc1ccc(C(=O)Cc2c(Cl)cncc2Cl)n2nc(C3CC3)nc12
2.8	CCCNC(=O)COc1c(C(=O)Cc2c(Cl)cncc2Cl)ccc(OC)c1OC
100	COc1ccc(C(=O)Cc2c(Cl)cncc2Cl)n2ncnc12

System: not listed separately
Assay: Clearance in human liver microsomes at 0.5 uM incubated for 40 mins in presence of NADPH by LC-MS/MS analysis
Type: ADME, Microsome
Details: read-out: CLH
Method in brief: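 Human liver microsomes (0.5 mg/mL) with 1 mM NADPH and 0.5 μM test compound, incubated for 40 min. Samples were taken before NADPH and at 5, 10, 20, 40 min, quenched with cold acetonitrile containing internal standard, and analysed by LC-MS/MS. Control incubations in buffer and without NADPH. Apparent clearance was calculated from depletion.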

CLint scaled at 0.5 µM [mL/min/kg]	SMILES
> 200	CC[C@@H](C)OC(=O)C1(c2nc3c(OC)ccc(-c4ccc5c(c4)COC5=O)n3n2)CC1
> 167	COc1ccc(-c2ccc(C(=O)O)c(CO)c2)n2nc(C3(C(=O)OCC(C)C)CC3)nc12
< 11	COc1ccc(-c2ccc(C(=O)O)c(CO)c2)n2nc(C3(C(=O)O)CC3)nc12
97	COc1ccc(-c2ccc3c(c2)COC3=O)n2nc(C3(C(=O)OC4CCOCC4)CC3)nc12
66	COc1ccc(-c2ccc3c(c2)COC3=O)n2nc(C3(C(=O)OCC(C)(C)O)CC3)nc12

System: not listed separately
Assay: Half life in human whole blood at 0.1 uM by LC-MS/MS analysis
Type: ADME, tissue-based
Details: not given

half-life at 0.1 µM [min]	SMILES
13	CC[C@@H](C)OC(=O)C1(c2nc3c(OC)ccc(-c4ccc5c(c4)COC5=O)n3n2)CC1
> 60	COc1ccc(-c2ccc(C(=O)O)c(CO)c2)n2nc(C3(C(=O)OCC(C)C)CC3)nc12
> 60	COc1ccc(-c2ccc(C(=O)O)c(CO)c2)n2nc(C3(C(=O)O)CC3)nc12
10	COc1ccc(-c2ccc3c(c2)COC3=O)n2nc(C3(C(=O)OC4CCOCC4)CC3)nc12
12	COc1ccc(-c2ccc3c(c2)COC3=O)n2nc(C3(C(=O)OCC(C)(C)O)CC3)nc12

System: not listed separately
Assay: Half life in human keratinocytes at 1 uM by LC-MS/MS analysis
Type: ADME, cell-based, Keratinocyte
Details: not given
Method in brief: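 Plated human epidermal keratinocytes (1 × 10⁴ cells/well) with 1 μM compound in duplicate for up to 24 h; sampled at 0, 1, 2, 4, 24 h, acetonitrile precipitation, LC-MS/MS. Controls in growth medium. Half-life reported.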

half-life at 1 µM [min]	SMILES
> 720	CC[C@@H](C)OC(=O)C1(c2nc3c(OC)ccc(-c4ccc5c(c4)COC5=O)n3n2)CC1
> 720	COc1ccc(-c2ccc(C(=O)O)c(CO)c2)n2nc(C3(C(=O)OCC(C)C)CC3)nc12
> 720	COc1ccc(-c2ccc(C(=O)O)c(CO)c2)n2nc(C3(C(=O)O)CC3)nc12
> 720	COc1ccc(-c2ccc3c(c2)COC3=O)n2nc(C3(C(=O)OC4CCOCC4)CC3)nc12
> 720	COc1ccc(-c2ccc3c(c2)COC3=O)n2nc(C3(C(=O)OCC(C)(C)O)CC3)nc12

System: not listed separately
Assay: Phototoxicity in mouse 3T3 cells
Type: cell-based
Details: not given

SMILES	Activity
CC[C@@H](C)OC(=O)C1(c2nc3c(OC)ccc(-c4ccc5c(c4)COC5=O)n3n2)CC1	Toxic

System: TK6
Assay: Genotoxicity in human TK6 cells in absence of S9 fraction by GreenScreen assay
Type: toxicity, cell-based
Details: not given

SMILES	Activity
COc1ccc(-c2ccc3c(c2)COC3=O)n2nc(C3(C(=O)OC4CCOCC4)CC3)nc12	Toxic

System: not listed separately
Assay: Half life in cynomolgus monkey whole blood at 0.1 uM by LC-MS/MS analysis
Type: ADME, tissue-based, Macaca fascicularis
Details: not given

half-life at 0.1 µM [min]	SMILES
> 60	COc1ccc(-c2ccc(C(=O)O)c(CO)c2)n2nc(C3(C(=O)OCC(C)C)CC3)nc12

System: not listed separately
Assay: Half life in mini pig whole blood at 0.1 uM by LC-MS/MS analysis
Type: ADME, tissue-based, Sus scrofa domesticus
Details: not given

half-life at 0.1 µM [min]	SMILES
> 60	COc1ccc(-c2ccc(C(=O)O)c(CO)c2)n2nc(C3(C(=O)OCC(C)C)CC3)nc12
> 60	COc1ccc(-c2ccc(C(=O)O)c(CO)c2)n2nc(C3(C(=O)O)CC3)nc12

System: not listed separately
Assay: Half life in rat whole blood at 0.1 uM by LC-MS/MS analysis
Type: ADME, tissue-based
Details: not given

half-life at 0.1 µM [min]	SMILES
34	COc1ccc(-c2ccc(C(=O)O)c(CO)c2)n2nc(C3(C(=O)OCC(C)C)CC3)nc12
> 60	COc1ccc(-c2ccc(C(=O)O)c(CO)c2)n2nc(C3(C(=O)O)CC3)nc12

System: not listed separately
Assay: Drug metabolism in rat whole blood assessed as 4-[2-(1-Carboxycyclopropyl)-8-methoxy-[1,2,4]triazolo[1,5-a]-pyridin-5-yl]-2-(hydroxymethyl)benzoic Acid formation at 0.1 uM measured up to 120 mins by LC-MS/MS analysis
Type: ADME, tissue-based
Details: 2 h

Drug metabolism	SMILES
Metabolite_Detected	COc1ccc(-c2ccc(C(=O)O)c(CO)c2)n2nc(C3(C(=O)OCC(C)C)CC3)nc12

System: not listed separately
Assay: Clearance in human hepatocytes at 10 uM by UPLC/TOF-MS analysis
Type: ADME, cell-based, Hepatocyte
Details: not given

CLhep predicted at 10 µM [mL/min/kg]	SMILES
13	COc1ccc(-c2ccc(C(=O)O)c(CO)c2)n2nc(C3(C(=O)OCC(C)C)CC3)nc12
< 5.2	COc1ccc(-c2ccc(C(=O)O)c(CO)c2)n2nc(C3(C(=O)O)CC3)nc12
16	COc1ccc(-c2ccc3c(c2)COC3=O)n2nc(C3(C(=O)OCC(C)(C)O)CC3)nc12

System: not listed separately
Assay: Clearance in mini pig hepatocytes at 10 uM by UPLC/TOF-MS analysis
Type: ADME, cell-based, Sus scrofa domesticus, Hepatocyte
Details: read-out: CLH

CLint scaled at 10 µM [mL/min/kg]	SMILES
21	COc1ccc(-c2ccc(C(=O)O)c(CO)c2)n2nc(C3(C(=O)OCC(C)C)CC3)nc12
< 10	COc1ccc(-c2ccc(C(=O)O)c(CO)c2)n2nc(C3(C(=O)O)CC3)nc12
> 26	COc1ccc(-c2ccc3c(c2)COC3=O)n2nc(C3(C(=O)OCC(C)(C)O)CC3)nc12

System: not listed separately
Assay: Drug exposure in human assessed as ratio of drug level to total AUC at 0.25% of Isobutyl 1-[8-Methoxy-5-(1-oxo-3H-isobenzofuran-5-yl)-[1,2,4]-triazolo[1,5-a]pyridin-2-yl]cyclopropanecarboxylate dosed via topical administration in lipid cream
Type: ADME, organism-based
Details: in vivo, topical_or_ocular

Drug uptake [%]	SMILES
12	COc1ccc(-c2ccc(C(=O)O)c(CO)c2)n2nc(C3(C(=O)OCC(C)C)CC3)nc12
71	COc1ccc(-c2ccc(C(=O)O)c(CO)c2)n2nc(C3(C(=O)O)CC3)nc12

Same assay, conditions: in vivo, topical_or_ocular, BLD = below limit of detection

Drug uptake	SMILES
Bld	COc1ccc(-c2ccc3c(c2)COC3=O)n2nc(C3(C(=O)OCC(C)(C)O)CC3)nc12

System: not listed separately
Assay: Drug exposure in Isobutyl 1-[8-Methoxy-5-(1-oxo-3H-isobenzofuran-5-yl)-[1,2,4]-triazolo[1,5-a]pyridin-2-yl]cyclopropanecarboxylate dosed cynomolgus monkey assessed as ratio of drug level to total AUC
Type: ADME, organism-based, Macaca fascicularis
Details: in vivo
Method in brief: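 Blood was drawn at 0.25–24 h after infusion start and 6, 12, 24 h after infusion end into EDTA-K3, then plasma stabilized with ascorbic acid. LC-MS/MS quantification of parent and metabolites; noncompartmental PK.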

Drug uptake [%]	SMILES
36	COc1ccc(-c2ccc(C(=O)O)c(CO)c2)n2nc(C3(C(=O)OCC(C)C)CC3)nc12
13	COc1ccc(-c2ccc(C(=O)O)c(CO)c2)n2nc(C3(C(=O)O)CC3)nc12
0.1	COc1ccc(-c2ccc3c(c2)COC3=O)n2nc(C3(C(=O)OCC(C)(C)O)CC3)nc12

System: not listed separately
Assay: Drug exposure in of Isobutyl 1-[8-Methoxy-5-(1-oxo-3H-isobenzofuran-5-yl)-[1,2,4]-triazolo[1,5-a]pyridin-2-yl]cyclopropanecarboxylate dosed Gottingen mini pig assessed as ratio of drug level to total AUC at 0.5 to 2 mg/kg, iv measured up to 24 hrs by LC-MS/MS analysis
Type: ADME, organism-based, Sus scrofa domesticus
Details: in vivo, BLD = below limit of detection, dose 0.5-2 mg/kg

Drug uptake	SMILES
Bld	COc1ccc(-c2ccc3c(c2)COC3=O)n2nc(C3(C(=O)OCC(C)(C)O)CC3)nc12

Same assay, conditions: in vivo, dose 0.5-2 mg/kg

Drug uptake [%]	SMILES
15	COc1ccc(-c2ccc(C(=O)O)c(CO)c2)n2nc(C3(C(=O)OCC(C)C)CC3)nc12
23	COc1ccc(-c2ccc(C(=O)O)c(CO)c2)n2nc(C3(C(=O)O)CC3)nc12

System: not listed separately
Assay: Drug exposure in of Isobutyl 1-[8-Methoxy-5-(1-oxo-3H-isobenzofuran-5-yl)-[1,2,4]-triazolo[1,5-a]pyridin-2-yl]cyclopropanecarboxylate dosed Sprague-Dawley rat assessed as ratio of drug level to total AUC at 0.075 mg/kg, iv measured up to 30 mins by LC-MS/MS analysis
Type: ADME, organism-based
Details: in vivo, 0.5 h
Method in brief: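 Male Sprague Dawley rats (n = 3) received a single iv injection of 0.075 mg/kg (50 μg/mL, 1.5 mL/kg) in 20% cyclodextrin. Blood was taken from the tongue vein at 1, 3, 6, 9, 12, 15 and 30 min into lithium-heparin, diluted 1:1 with heparin water, and analysed by LC-MS/MS for parent and metabolites.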

Drug uptake [%]	SMILES
26	COc1ccc(-c2ccc(C(=O)O)c(CO)c2)n2nc(C3(C(=O)OCC(C)C)CC3)nc12
14	COc1ccc(-c2ccc(C(=O)O)c(CO)c2)n2nc(C3(C(=O)O)CC3)nc12

System: not listed separately
Assay: Drug exposure in skin of Gottingen mini pig at 0.25% dosed topically as monoglyceride cream measured after 24 hrs by LC-MS/MS analysis
Type: ADME, organism-based, Sus scrofa domesticus, Skin of body
Details: in vivo, topical_or_ocular
Method in brief: (§1)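 Female Göttingen minipigs received single topical application of 1 or 2.5 mg/g monoglyceride cream at 10 μL/cm² over 4 cm² of belly/flank; excess removed. At 24 h sites were tape stripped (2 + 10 strips), 8 mm punch biopsies were taken and snap frozen, then homogenized, acetonitrile precipitated and analysed by LC-MS/MS; n = 2.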

Drug uptake [µM]	SMILES
2	COc1ccc(-c2ccc(C(=O)O)c(CO)c2)n2nc(C3(C(=O)OCC(C)C)CC3)nc12
6	COc1ccc(-c2ccc(C(=O)O)c(CO)c2)n2nc(C3(C(=O)O)CC3)nc12
26	CCCNC(=O)COc1c(C(=O)Cc2c(Cl)cncc2Cl)ccc(OC)c1OC

System: not listed separately
Assay: Drug exposure in skin of Gottingen mini pig at 0.1% dosed topically as monoglyceride cream measured after 24 hrs by LC-MS/MS analysis
Type: ADME, organism-based, Sus scrofa domesticus, Skin of body
Details: in vivo, topical_or_ocular
Method in brief: as §1

Drug uptake [µM]	SMILES
0.6	COc1ccc(-c2ccc(C(=O)O)c(CO)c2)n2nc(C3(C(=O)OCC(C)C)CC3)nc12
3	COc1ccc(-c2ccc(C(=O)O)c(CO)c2)n2nc(C3(C(=O)O)CC3)nc12
14	CCCNC(=O)COc1c(C(=O)Cc2c(Cl)cncc2Cl)ccc(OC)c1OC

System: not listed separately
Assay: Cmax in cynomolgus monkey at 30 mg/kg, sc dosed as single administration
Type: ADME, organism-based, Macaca fascicularis
Set-up: route subcutaneous, dose 30 mg/kg
Details: in vivo, BLD = below limit of detection
Method in brief: (§2)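 Single subcutaneous dose of 30 mg/kg.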

Cmax	SMILES
Bld	COc1ccc(-c2ccc3c(c2)COC3=O)n2nc(C3(C(=O)OCC(C)(C)O)CC3)nc12

Same assay, conditions: in vivo, read-out: Cmax

Cmax [ng/mL]	SMILES
749	COc1ccc(-c2ccc(C(=O)O)c(CO)c2)n2nc(C3(C(=O)OCC(C)C)CC3)nc12
407	COc1ccc(-c2ccc(C(=O)O)c(CO)c2)n2nc(C3(C(=O)O)CC3)nc12

System: not listed separately
Assay: Cmax in human patient with atopic dermatitis at 0.25% dosed topically as lipid cream
Type: ADME, organism-based
Set-up: dose 0.25 %
Details: in vivo, topical or ocular

Cmax [ng/mL]	SMILES
0.299	COc1ccc(-c2ccc(C(=O)O)c(CO)c2)n2nc(C3(C(=O)OCC(C)C)CC3)nc12
1.89	COc1ccc(-c2ccc(C(=O)O)c(CO)c2)n2nc(C3(C(=O)O)CC3)nc12

System: not listed separately
Assay: AUC (0 to 24 hrs) in cynomolgus monkey at 30 mg/kg, sc dosed as single administration
Type: ADME, organism-based, Macaca fascicularis
Set-up: time < 24 hr, route subcutaneous, dose 30 mg/kg
Details: in vivo
Method in brief: as §2

AUC(0-t) at 24 h [ng·h/mL]	SMILES
932	COc1ccc(-c2ccc(C(=O)O)c(CO)c2)n2nc(C3(C(=O)OCC(C)C)CC3)nc12
1300	COc1ccc(-c2ccc(C(=O)O)c(CO)c2)n2nc(C3(C(=O)O)CC3)nc12

Same assay, conditions: in vivo, 24 h, BLD = below limit of detection

AUC	SMILES
Bld	COc1ccc(-c2ccc3c(c2)COC3=O)n2nc(C3(C(=O)OCC(C)(C)O)CC3)nc12

System: not listed separately
Assay: AUC (0 to 24 hrs) in human patient with atopic dermatitis at 0.25% dosed topically as lipid cream
Type: ADME, organism-based
Set-up: time < 24 hr, dose 0.25 %
Details: in vivo, topical or ocular

AUC(0-t) at 24 h [ng·h/mL]	SMILES
4.18	COc1ccc(-c2ccc(C(=O)O)c(CO)c2)n2nc(C3(C(=O)OCC(C)C)CC3)nc12
24.7	COc1ccc(-c2ccc(C(=O)O)c(CO)c2)n2nc(C3(C(=O)O)CC3)nc12
